Values joined by “and” are separate entries in the source; they are usually repeats but may differ in a detail not shown here. Equal entries are not always repeated. Square brackets hold non-standard residues; d marks the D form. Peptide text beside a SMILES is read from it. * marks the point of attachment. ξ: configuration not given here. βNA = c1ccc2cc(N*)ccc2c1; Cbz = O=C(OCc1ccccc1)*; ξP = O=C(O)C1CCCN1
How the values were obtained:
Rattus norvegicus [1] = organism: Rattus norvegicus; assay: (§1) Lysozyme-conjugated prodrugs: in vitro stability at pH 7.4; assay type: functional
Summary of the method: (§2)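 Conjugate incubated 24 h in pH 5.0 buffer, pH 7.4 buffer, or plasma buffered at pH 7.4. Samples were deproteinized with ACN, MeOH or 2 N HCl, centrifuged, and analyzed by RP-HPLC against an internal standard. Release is % parent drug = parent/(parent + derivative) from IS-normalized peak-area ratios, mean of at least two separate incubations.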

Rattus norvegicus [2] = organism: Rattus norvegicus; assay: as §1; assay type: functional; summary of the method: as §2; remark: listed apart in the source
Rattus norvegicus [3] = organism: Rattus norvegicus; assay: as §1; assay type: functional; summary of the method: as §2; remark: listed apart in the source
Rattus norvegicus [4] = organism: Rattus norvegicus; assay: (§3) Lysozyme-conjugated prodrugs: in vitro stability at pH 5; assay type: ADME; summary of the method: as §2
Rattus norvegicus [5] = organism: Rattus norvegicus; assay: as §3; assay type: functional; summary of the method: as §2
Rattus norvegicus [6] = organism: Rattus norvegicus; assay: as §3; assay type: functional; summary of the method: as §2; remark: listed apart in the source
Rattus norvegicus [7] = organism: Rattus norvegicus; assay: as §1; assay type: functional; summary of the method: as §2; remark: listed apart in the source

SMILES | Drug release (Rattus norvegicus [1]) | Drug release (Rattus norvegicus [2]) | Drug release (Rattus norvegicus [3]) | Drug release (Rattus norvegicus [4]) | Drug release (Rattus norvegicus [5]) | Drug release (Rattus norvegicus [6]) | Drug release (Rattus norvegicus [7])
CC(C)C[C@H](N)C(=O)Nc1ccc2ccccc2c1 | 100% | 0% | 100% | 0% | 100% | 100% | 
COc1ccc2cc(C(C)C(=O)N[C@@H](Cc3ccc(O)cc3)C(=O)NCC(=O)NCC(=O)O)ccc2c1 (stereo in doubt; 1p) |  | 0% | 0% | 0% |  | 0% | 
CC(C)C[C@H](N)C(=O)Nc1nc2nc(N)nc(N)c2nc1-c1ccccc1 |  | 0% | <5% | 0% |  | <5% | 
Cc1cc(NS(=O)(=O)c2ccc(NC(=O)CC3=CC(=O)OC3=O)cc2)no1 | 8% | 15% and 7% | 8% | 100% and 80% | 84% | 84% | 7%
O=C(N[C@@H](Cc1ccccc1)C(=O)O)C1CCCN1C(=O)OCc1ccccc1 (stereo partly specified) (Cbz-[ξP]-Phe-OH) | 100% | 0% | 100% | 0% | 100% | 100% | 
COc1ccc2c(c1)c(CC(=O)N[C@@H](CCC(=O)O)C(=O)O)c(C)n2C(=O)c1ccc(Cl)cc1 |  | 0% | 0% | 0% |  | 0% | 
COc1ccc2c(c1)c(CC(=O)N[C@@H](Cc1c[nH]c3ccccc13)C(=O)O)c(C)n2C(=O)c1ccc(Cl)cc1 |  | 0% | 0% | 0% |  | 0% | 
C[C@@H](NC(=O)C(Cc1ccccc1)NC(=O)OCc1ccccc1)C(=O)O (stereo partly specified) | 100% | 0% | 100% | 0% | 100% | 100% | 
NCC(=O)N[C@@H](Cc1ccccc1)C(=O)Nc1ccc2ccccc2c1 (H-Gly-Phe-βNA) | 100% | 0% | 100% | 0% | 100% | 100% | 
COc1ccc2cc(C(C)C(=O)N[C@@H](CCCN=C(N)N)C(=O)O)ccc2c1 (stereo partly specified) |  | 0% | 0% | 0% |  | 0% | 
COc1ccc2cc(C(C)C(=O)N[C@@H](CC(C)C)C(=O)NCC(=O)NCC(=O)O)ccc2c1 (stereo in doubt; 1c) | <1% | <1% | <1% | < 1% | <1% | <1% | <1%
COc1ccc2cc(C(C)C(=O)N[C@@H](Cc3c[nH]c4ccccc34)C(=O)O)ccc2c1 (stereo partly specified) |  | 0% | 0% | 0% |  | 0% | 
O=C(N[C@@H](Cc1ccc(O)cc1)C(=O)O)c1ccccc1 |  | 0% | 0% | 0% |  | 0% | 
COc1ccc2cc(C(C)C(=O)OCC(=O)O)ccc2c1 (stereo unspecified) | 5% | 2% | 8% | 1% | 45% | 81% | 8%
COc1ccc2c(c1)c(CC(=O)NCCCC[C@H](NC(=O)OCc1ccccc1)C(=O)O)c(C)n2C(=O)c1ccc(Cl)cc1 |  | 0% | 0% | 0% |  | 0% | 
COc1ccc2cc(C(C)C(=O)N[C@@H](CC(C)C)C(=O)NCC(=O)NCC(=O)O)ccc2c1 (stereo in doubt; 1o) |  | 0% | 0% | 0% |  | 0% | 
O=C(O)CC[C@H](NC(=O)c1ccccc1)C(=O)O |  | 0% | 0% | 0% |  | 0% | 
COc1ccc2cc(C(C)C(=O)N[C@H](C(=O)O)C(C)C)ccc2c1 (stereo partly specified) |  | 0% | 0% | 0% |  | 0% | 
NCCCC[C@H](NC(=O)c1ccccc1)C(=O)O |  | 0% | 0% | 0% |  | 0% | 
COc1ccc2cc(C(C)C(=O)N[C@@H](Cc3ccccc3)C(=O)O)ccc2c1 (stereo partly specified) |  | 0% | 0% | 0% |  | 0% | 
COc1ccc2cc(C(C)C(=O)NC(CC(C)C)C(=O)O)ccc2c1 (stereo unspecified) | <1% | <1% | <1% | < 1% | <1% | <1% | <1%

SMILES | Drug release (Rattus norvegicus [1]) | Drug release (Rattus norvegicus [2]) | Drug release (Rattus norvegicus [3]) | Drug release (Rattus norvegicus [4]) | Drug release (Rattus norvegicus [5]) | Drug release (Rattus norvegicus [6]) | Drug release (Rattus norvegicus [7])
COc1ccc2cc(C(C)C(=O)O[C@@H](C)C(=O)O)ccc2c1 (stereo in doubt; 1r) | 3% | 1.4% | 15% | 0.6% | 100% | 100% | 13%
CC(C)C[C@H](N)C(=O)Nc1nc(N)nc2nc(N)c(-c3ccccc3)nc12 |  | 0% | 0% | 0% |  | 0% | 
COc1ccc2c(c1)c(CC(=O)N[C@@H](CC(C)C)C(=O)O)c(C)n2C(=O)c1ccc(Cl)cc1 |  | 0% | 0% | 0% |  | 0% | 
CC(C)C[C@H](N)C(=O)Nc1nc(N)c2nc(-c3ccccc3)c(N)nc2n1 |  | 0% | <5% | 0% |  | <5% | 
COc1ccc2cc(C(C)C(=O)N[C@@H](CCC(=O)O)C(=O)O)ccc2c1 (stereo partly specified) |  | 0% | 0% | 0% |  | 0% | 
COc1ccc2cc(C(C)C(=O)N[C@@H](Cc3ccc(O)cc3)C(=O)O)ccc2c1 (stereo partly specified) |  | 0% | 0% | 0% |  | 0% | 
COc1ccc2c(c1)c(CC(=O)N[C@@H](Cc1ccccc1)C(=O)O)c(C)n2C(=O)c1ccc(Cl)cc1 |  | 0% | 0% | 0% |  | 0% | 
COc1ccc2cc(C(C)C(=O)O[C@@H](C)C(=O)O)ccc2c1 (stereo in doubt) |  | 6.9% |  | 1.1% | 2% | 2% | 6.8%
COc1ccc2cc(C(C)C(=O)N[C@@H](CC(C)C)C(=O)O)ccc2c1 (stereo partly specified) |  | 0% | 0% | 0% |  | 0% | 
COc1ccc2cc(C(C)C(=O)NCCCC[C@H](N)C(=O)O)ccc2c1 (stereo partly specified) | 0% | 0% | 0% | 0% | 0% | 0% | 0%
C[C@H](NC(=O)OCc1ccccc1)C(=O)N1CCC[C@H]1C(=O)N[C@@H](Cc1ccccc1)C(=O)O (Cbz-Ala-Pro-Phe-OH) |  | 0% | 96% | 0% |  | 0% | 
COc1ccc2c(c1)c(CC(=O)NCC(=O)O)c(C)n2C(=O)c1ccc(Cl)cc1 |  | 0% | 0% | 0% |  | 0% | 
CC(C)C[C@H](NC(=O)c1ccccc1)C(=O)O |  | 0% | 0% | 0% |  | 0% | 
COc1ccc2c(c1)c(CC(=O)N[C@@H](Cc1ccc(O)cc1)C(=O)O)c(C)n2C(=O)c1ccc(Cl)cc1 |  | 0% | 0% | 0% |  | 0% | 
O=C(N[C@@H](Cc1ccccc1)C(=O)O)c1ccccc1 |  | 0% | 0% | 0% |  | 0% | 
COc1ccc2cc(C(C)C(=O)N[C@@H](Cc3ccc(O)cc3)C(=O)NCC(=O)NCC(=O)O)ccc2c1 (stereo in doubt; 1e) | <1% | <1% | <1% | < 1% | <1% | <1% | <1%
COc1ccc2cc(C(C)C(=O)NCC(=O)O)ccc2c1 (stereo unspecified) |  | 0% | 0% | 0% |  | 0% | 
COc1ccc2cc(C(C)C(=O)NC(Cc3ccc(O)cc3)C(=O)O)ccc2c1 (stereo unspecified) | <1% | <1% | <1% | < 1% | <1% | <1% | <1%
N=C(N)NCCC[C@H](NC(=O)c1ccccc1)C(=O)O |  | 0% | 0% | 0% |  | 0% | 
O=C(N[C@@H](Cc1c[nH]c2ccccc12)C(=O)O)c1ccccc1 |  | 0% | 0% | 0% |  | 0% | 
O=C(O)CNC(=O)c1ccccc1 [HIPPURIC ACID] |  | 0% | 0% | 0% |  | 0% | 

Source: ChEMBL document CHEMBL1125422, “Low molecular weight proteins as carriers for renal drug targeting. Preparation of drug-protein conjugates and drug-spacer derivatives and their catabolism in renal cortex homogenates and lysosomal lysates” (J Med Chem, 1992)
